Blank lines part the entries; values can stand above or below the compound they belong to.
Legend:
estrogenic potency = conditions: cited from earlier work
arylsulfatase = assay: Arylsulfatase inhibition assay; assay type: biochemical, Helix pomatia; conditions: for type of inhibition of arylsulfatase: Lineweaver–Burk plot; for reversibility of inhibition of arylsulfatase: enzyme activity vs enzyme concentration at four inhibitor concentrations
β-glucuronidase = assay: β-Glucuronidase inhibition assay; assay type: biochemical, H. pomatia; conditions: for reversibility of inhibition of β-glucuronidase: enzyme activity vs enzyme concentration at four inhibitor concentrations
Summary of the method: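 H. pomatia β-glucuronidase (type H-1), stock 10 U/mL in 0.5 M Tris-HCl pH 7.0. Incubated 1 h at 37 °C in 0.1 M phosphate buffer pH 7.0 with pNPG (5 mM stock) and test compound or water control. Stopped with 0.5 M NaOH; pNP read at 400 nm. Final H2O2 1–10,000 μM; NaClO and PAA 1–1000 μM. Triplicates; % inhibition relative to control without test compound.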

Compound: CCCCC(CC)COC(=O)c1ccccc1C(=O)OCC(CC)CCCC (stereo not shown) [DEHP, di-2-(ethylhexyl) phthalate]
estrogenic potency (estrogenic potency): 10^–7

type of inhibition of arylsulfatase (arylsulfatase): competitive | reversibility of inhibition of arylsulfatase (arylsulfatase): reversible | inhibition of arylsulfatase under weak alkaline condition (in words) (arylsulfatase; pH 8): reduced inhibition | differences in the inhibition of arylsulfatase across pH (in words) (arylsulfatase; pH range of 5–7): no significant differences | inhibition on β-glucuronidase (in words) (β-glucuronidase; pH 7.0, tested 1-10,000 μM): no inhibition
Compound: OO [H2O2, hydrogen peroxide]

Compound: CC(=O)OO [PAA, peracetic acid]
type of inhibition of arylsulfatase (arylsulfatase): noncompetitive | reversibility of inhibition of arylsulfatase (arylsulfatase): reversible | inhibition of arylsulfatase at pH 8 (in words) (arylsulfatase; pH 8, concentration below 1 mM): nearly no inhibition | type of inhibition of β-glucuronidase (β-glucuronidase; Lineweaver–Burk plot): noncompetitive | reversibility of inhibition of β-glucuronidase (β-glucuronidase): reversible | maximum inhibition degree on β-glucuronidase (β-glucuronidase; pH 7.0, tested up to 1000 μM): about 60%

Compound: [Cd] [cadmium]
estrogenic potency (in words) (estrogenic potency): no estrogenic potency at all

reversibility of inhibition of arylsulfatase (arylsulfatase): irreversible | IC50 (arylsulfatase; read-out: IC50 on arylsulfatase at pH 5.0, pH 5.0): 7.64 ± 0.61 µM | reversibility of inhibition of β-glucuronidase (β-glucuronidase): irreversible
Compound: OCl [hypochlorite]
